Each structure is given as a SMILES string. Calls of active or inactive are those of the source. The calls are words filed in the database; no cut-off is given here.

In general, IC50 refers to the midpoint of a concentration-inhibition curve.

In experiment [1] the target is T1, Somatostatin receptor type 2 (Homo sapiens, UniProt P30874). The experiment in a line: Antagonist activity at T7 epitope tagged human cloned sst2 receptor expressed in HEK293 cells assessed as inhibition of [Tyr3]octreotide-induced receptor internalization upto 10 uM by immunofluorescence-based assay. Type of experiment: functional, cell-based. An outline of the steps:
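Immunofluorescence microscopy with sst2-specific antibody R2-88 on HEK-sst2 cells treated 30 min with vehicle, 100 nM [Tyr3]-octreotide, 100 nM [Tyr3]-octreotide plus 100-fold excess (10 μM) analogue, or analogue alone at 10 μM; internalization scored as punctate perinuclear staining.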

Experiment [2] concerns the target T1, Somatostatin receptor type 2. The experiment can be described thus: Antagonist activity at T7 epitope tagged human cloned sst2 receptor expressed in HEK293 cells assessed as inhibition of [Tyr3]octreotide-induced receptor internalization upto 10 uM. Type of experiment: functional, cell-based. Put shortly:
(§1)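 Surface T7-tagged sst2 on HEK-sst2 cells labelled with anti-T7 antibody 2 h RT in DMEM-LH, then cells exposed 30 min at 37 °C to analogue (alone up to 10 μM or with [Tyr3]-octreotide), fixed in 3% paraformaldehyde, probed with HRP anti-mouse IgG, ABTS read at OD405; surface receptor as % of untreated; mean ± SEM, three experiments in duplicate.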

Experiment [3] has the same target. The experiment in a line: Antagonist activity at T7 epitope tagged human cloned sst2 expressed in HEK293 cells assessed as intracellular calcium release upto 10 uM. It is filed as functional, cell-based. An outline of the steps:
(§2)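 HEK-sst2 cells seeded on poly-D-lysine, cultured 1 day, loaded with Fluo-4NW dye (assay buffer HBSS/20 mM HEPES, 2.5 mM probenecid) 30 min 37 °C plus 30 min RT. Analogues alone up to 10 μM, or [Tyr3]-octreotide with 100-fold excess analogue; fluorescence (ex 485/em 520 nm) recorded 60 s at RT; percentage of ionomycin (25 μM) maximum over baseline; ≥3 experiments in triplicate.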
(Calcium assays in cells follow changes in intracellular calcium, usually with a dye or a luminescent sensor.)

Experiment [4] has the same target. The experiment in a line: Antagonist activity at T7 epitope tagged human cloned sst2 expressed in HEK293 cells assessed as [Tyr3]octreotide-induced intracellular calcium release upto 10 uM. Type of experiment: functional, cell-based. Put shortly:
as §2

Experiment [5] has the same target. The experiment can be described thus: Antagonist activity at T7 epitope tagged human cloned sst2 receptor expressed in HEK293 cells assessed as inhibition of receptor internalization upto 10 uM by ELISA. It is filed as functional, cell-based. Put shortly: as §1
A general note: In an ELISA, binding on a coated surface is turned into a signal by an enzyme label.

Experiment [6] has the same target. The experiment can be described thus: Displacement of [125I][LTT]SRIF28 from human cloned sst2 receptor by autoradiography. For orientation: In a radioligand displacement assay an active substance lowers the binding of a labelled ligand.
In experiment [7] the target is Somatostatin receptor type 3 (Homo sapiens, UniProt P32745). The experiment can be described thus: Displacement of [125I][LTT]SRIF28 from human cloned sst3 receptor by autoradiography.
Sequence of Somatostatin receptor type 3 (P32745 whole entry): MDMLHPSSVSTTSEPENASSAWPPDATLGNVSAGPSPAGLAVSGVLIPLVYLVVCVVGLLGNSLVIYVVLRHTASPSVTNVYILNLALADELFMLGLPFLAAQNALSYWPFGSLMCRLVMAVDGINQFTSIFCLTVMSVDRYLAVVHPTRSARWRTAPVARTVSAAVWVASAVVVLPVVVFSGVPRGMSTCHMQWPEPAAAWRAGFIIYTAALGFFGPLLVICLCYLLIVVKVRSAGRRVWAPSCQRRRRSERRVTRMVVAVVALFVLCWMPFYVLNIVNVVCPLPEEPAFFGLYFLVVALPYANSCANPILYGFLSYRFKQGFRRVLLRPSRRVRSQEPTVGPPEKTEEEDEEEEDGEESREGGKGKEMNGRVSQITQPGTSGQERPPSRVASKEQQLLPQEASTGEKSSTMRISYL
The target of experiment [8] is Somatostatin receptor type 5 (Homo sapiens, UniProt P35346). The experiment can be described thus: Displacement of [125I][LTT]SRIF28 from human cloned sst5 receptor by autoradiography.
Sequence of Somatostatin receptor type 5 (P35346 whole entry): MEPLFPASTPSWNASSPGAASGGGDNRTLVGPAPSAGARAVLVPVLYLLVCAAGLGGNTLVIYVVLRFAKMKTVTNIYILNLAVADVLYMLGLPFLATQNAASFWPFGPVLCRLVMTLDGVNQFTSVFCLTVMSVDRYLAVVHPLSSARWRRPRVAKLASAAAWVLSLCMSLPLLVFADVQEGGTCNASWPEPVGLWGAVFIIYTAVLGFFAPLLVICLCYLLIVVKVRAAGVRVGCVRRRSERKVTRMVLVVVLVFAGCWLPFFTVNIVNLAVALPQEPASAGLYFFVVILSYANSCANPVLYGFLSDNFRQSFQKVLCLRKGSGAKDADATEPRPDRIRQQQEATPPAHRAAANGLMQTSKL
The target of experiment [9] is Somatostatin receptor type 1 (Homo sapiens, UniProt P30872). The experiment in a line: Displacement of [125I][LTT]SRIF28 from human cloned sst1 receptor by autoradiography.
Sequence of Somatostatin receptor type 1 (P30872 whole entry): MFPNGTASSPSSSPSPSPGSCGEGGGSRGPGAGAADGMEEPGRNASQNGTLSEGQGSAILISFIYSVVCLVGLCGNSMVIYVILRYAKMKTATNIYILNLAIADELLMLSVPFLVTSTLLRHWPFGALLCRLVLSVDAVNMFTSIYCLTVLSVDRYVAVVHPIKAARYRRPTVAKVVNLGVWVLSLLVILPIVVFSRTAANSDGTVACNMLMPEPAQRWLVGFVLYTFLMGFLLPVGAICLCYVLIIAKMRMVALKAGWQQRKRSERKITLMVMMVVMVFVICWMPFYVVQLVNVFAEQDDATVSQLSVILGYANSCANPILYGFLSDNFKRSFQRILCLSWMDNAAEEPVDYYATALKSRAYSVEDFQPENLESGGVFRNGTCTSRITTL
In experiment [10] the target is Somatostatin receptor type 4 (Homo sapiens, UniProt P31391). The experiment in a line: Displacement of [125I][LTT]SRIF28 from human cloned sst4 receptor by autoradiography.
Sequence of Somatostatin receptor type 4 (P31391 whole entry): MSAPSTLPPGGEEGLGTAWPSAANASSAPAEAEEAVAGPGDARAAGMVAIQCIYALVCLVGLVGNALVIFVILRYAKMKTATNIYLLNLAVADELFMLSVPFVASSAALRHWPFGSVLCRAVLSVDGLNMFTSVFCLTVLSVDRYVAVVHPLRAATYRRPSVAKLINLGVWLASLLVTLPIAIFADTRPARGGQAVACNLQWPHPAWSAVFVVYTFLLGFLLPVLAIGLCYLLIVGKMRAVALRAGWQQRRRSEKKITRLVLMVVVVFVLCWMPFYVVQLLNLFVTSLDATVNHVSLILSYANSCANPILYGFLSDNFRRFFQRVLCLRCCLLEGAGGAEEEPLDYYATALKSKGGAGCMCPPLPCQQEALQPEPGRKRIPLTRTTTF

T1 sequence (P30874 whole entry): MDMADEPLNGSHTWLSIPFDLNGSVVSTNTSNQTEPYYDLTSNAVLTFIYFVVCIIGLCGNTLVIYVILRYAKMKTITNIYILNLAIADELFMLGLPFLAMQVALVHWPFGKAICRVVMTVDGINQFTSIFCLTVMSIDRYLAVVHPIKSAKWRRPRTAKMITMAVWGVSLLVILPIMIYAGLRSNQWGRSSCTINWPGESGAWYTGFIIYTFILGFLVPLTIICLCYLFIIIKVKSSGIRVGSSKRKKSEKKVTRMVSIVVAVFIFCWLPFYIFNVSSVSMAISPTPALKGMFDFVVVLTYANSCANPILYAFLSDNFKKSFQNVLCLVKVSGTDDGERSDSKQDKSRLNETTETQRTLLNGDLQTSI

`C[C@@H](O)[C@@H]1NC(=O)[C@H](CCCCN)NC(=O)[C@@H](Cc2ccc(NC(N)=O)cc2)NC(=O)[C@H](Cc2ccc(NC(=O)[C@@H]3CC(=O)NC(=O)N3)cc2)NC(=O)[C@H](NC(=O)[C@@H](Cc2ccc(Cl)cc2)NC(=O)CN2CCN(CC(=O)O)CCN(CC(=O)O)CCN(CC(=O)O)CC2)CSSC[C@@H](C(=O)N[C@H](Cc2ccc(O)cc2)C(N)=O)NC1=O`: the result in experiment [1], in [2] and in [4] was Active. Further, the outcome in [3] was inactive.
With `C[C@@H](O)[C@@H]1NC(=O)[C@H](CCCCN)NC(=O)[C@@H](Cc2ccc(NC(N)=O)cc2)NC(=O)[C@H](Cc2ccc(O)cc2)NC(=O)[C@H](NC(=O)[C@@H](Cc2ccc([N+](=O)[O-])cc2)NC(=O)CN2CCN(CC(=O)O)CCN(CC(=O)O)CCN(CC(=O)O)CC2)CSSC[C@@H](C(=O)N[C@H](Cc2ccc(O)cc2)C(N)=O)NC1=O`, the result in experiment [1], in experiment [2] and in experiment [4] was Active. Moreover, the result in experiment [3] was inactive.
With `C[C@@H](O)[C@@H]1NC(=O)[C@H](CCCCN)NC(=O)[C@@H](Cc2ccc(NC(N)=O)cc2)NC(=O)[C@H](Cc2ccc(NC(=O)[C@@H]3CC(=O)NC(=O)N3)cc2)NC(=O)[C@H](NC(=O)[C@@H](Cc2ccc(Cl)cc2)NC(=O)CN2CCN(CC(=O)O)CCN(CC(=O)O)CCN(CC(=O)O)CC2)CSSC[C@@H](C(=O)N[C@@H](Cc2ccc3ccccc3c2)C(N)=O)NC1=O`, the result in [2] and in experiment [4] was Active. Further, the result in experiment [3] was inactive.
In the case of `C[C@@H](O)[C@@H]1NC(=O)[C@H](CCCCN)NC(=O)[C@@H](Cc2c[nH]c3ccccc23)NC(=O)[C@H](Cc2ccc(O)c(I)c2)NC(=O)[C@H](NC(=O)[C@@H](Cc2ccc([N+](=O)[O-])cc2)NC(=O)CN2CCN(CC(=O)O)CCN(CC(=O)O)CCN(CC(=O)O)CC2)CSSC[C@@H](C(=O)N[C@H](Cc2ccc(O)cc2)C(N)=O)NC1=O`, the outcome in experiment [1], in experiment [2] and in experiment [4] was Active. The result in experiment [3] and in experiment [5] was inactive.
Take `C[C@@H](O)[C@@H]1NC(=O)[C@H](CCCCN)NC(=O)[C@@H](Cc2c[nH]c3ccccc23)NC(=O)[C@H](Cc2ccc(NC(N)=O)cc2)NC(=O)[C@H](NC(=O)[C@@H](Cc2ccc(Cl)cc2)NC(=O)CCNC(=O)CN2CCN(CC(=O)O)CCN(CC(=O)O)CCN(CC(=O)O)CC2)CSSC[C@@H](C(=O)N[C@@H](Cc2ccc3ccccc3c2)C(N)=O)NC1=O`: the result in [2] and in experiment [4] was Active. The result in [3] was inactive.
Consider `C[C@@H](O)[C@@H]1NC(=O)[C@H](CCCCN)NC(=O)[C@@H](Cc2ccc(NC(N)=O)cc2)NC(=O)[C@H](Cc2ccc(NC(=O)[C@@H]3CC(=O)NC(=O)N3)cc2)NC(=O)[C@H](NC(=O)[C@@H](N)Cc2ccc([N+](=O)[O-])cc2)CSSC[C@@H](C(=O)N[C@@H](Cc2ccc3ccccc3c2)C(N)=O)NC1=O`, for which the IC50 in experiment [6] was 2.7 nM; in experiment [7] it was 451 nM; in [8] it was more than 1000 nM; in [9], more than 1000 nM; in experiment [10], more than 1000 nM.
As to `C[C@@H](O)[C@@H]1NC(=O)[C@H](CCCCN)NC(=O)[C@@H](Cc2c[nH]c3ccccc23)NC(=O)[C@H](Cc2ccc(O)c(I)c2)NC(=O)[C@H](NC(=O)[C@H](Cc2ccc([N+](=O)[O-])cc2)NC(=O)CN2CCN(CC(=O)O)CCN(CC(=O)O)CCN(CC(=O)O)CC2)CSSC[C@@H](C(=O)N[C@H](Cc2ccc(O)cc2)C(N)=O)NC1=O`, the IC50 in [6] was 1.2 nM; in experiment [7], more than 1000 nM; in [8], more than 1000 nM; in experiment [9] it was more than 1000 nM; in [10] it was 455 nM.
In the case of `C[C@@H](O)[C@@H]1NC(=O)[C@H](CCCCN)NC(=O)[C@@H](Cc2ccc(NC(N)=O)cc2)NC(=O)[C@H](Cc2ccc(NC(=O)[C@@H]3CC(=O)NC(=O)N3)cc2)NC(=O)[C@H](NC(=O)[C@H](Cc2ccc(Cl)cc2)NC(=O)CN2CCN(CC(=O)O)CCN(CC(=O)O)CCN(CC(=O)O)CC2)CSSC[C@@H](C(=O)N[C@@H](Cc2ccc3ccccc3c2)C(N)=O)NC1=O`, the IC50 was 1.7 nM in experiment [6]; more than 1000 nM in experiment [7]; more than 1000 nM in experiment [8]; more than 1000 nM in [9]; more than 1000 nM in [10].
As to `C[C@@H](O)[C@@H]1NC(=O)[C@H](CCCCN)NC(=O)[C@@H](Cc2ccc(NC(N)=O)cc2)NC(=O)[C@H](Cc2ccc(NC(=O)[C@@H]3CC(=O)NC(=O)N3)cc2)NC(=O)[C@H](NC(=O)[C@@H](N)Cc2ccc(Cl)cc2)CSSC[C@@H](C(=O)N[C@@H](Cc2ccc3ccccc3c2)C(N)=O)NC1=O`, the IC50 was 2.4 nM in [6]; 83 nM in experiment [7]; more than 1000 nM in experiment [8]; more than 1000 nM in experiment [9]; more than 1000 nM in [10].
Take `C[C@@H](O)[C@@H]1NC(=O)[C@H](CCCCN)NC(=O)[C@@H](Cc2c[nH]c3ccccc23)NC(=O)[C@H](Cc2ccc(O)cc2)NC(=O)[C@H](NC(=O)[C@@H](Cc2ccc([N+](=O)[O-])cc2)NC(=O)CN2CCN(CC(=O)O)CCN(CC(=O)O)CCN(CC(=O)O)CC2)CSSC[C@@H](C(=O)N[C@H](Cc2ccc(O)cc2)C(N)=O)NC1=O`: the outcome in [2] and in [4] was Active. The result in experiment [3] was inactive.
As to `C[C@@H](O)[C@@H]1NC(=O)[C@H](CCCCN)NC(=O)[C@@H](Cc2c[nH]c3ccccc23)NC(=O)[C@H](Cc2ccc(NC(N)=O)cc2)NC(=O)[C@H](NC(=O)[C@H](Cc2ccc(Cl)cc2)NC(=O)CCOCCOCCOCCNC(=O)CN2CCN(CC(=O)O)CCN(CC(=O)O)CCN(CC(=O)O)CC2)CSSC[C@@H](C(=O)N[C@@H](Cc2ccc3ccccc3c2)C(N)=O)NC1=O`, the IC50 in [6] is 40 nM; in experiment [7], 88 nM; in [8], 895 nM; in experiment [9] it was more than 1000 nM; in [10], 728 nM.
Taken in the same sequence, the figures for `C[C@@H](O)[C@@H]1NC(=O)[C@H](CCCCN)NC(=O)[C@@H](Cc2c[nH]c3ccccc23)NC(=O)[C@H](Cc2ccc(NC(N)=O)cc2)NC(=O)[C@H](NC(=O)[C@@H](N)Cc2ccc(Cl)cc2)CSSC[C@@H](C(=O)N[C@@H](Cc2ccc(NC(=O)[C@@H]3CC(=O)NC(=O)N3)cc2)C(N)=O)NC1=O` were 27 nM, 162 nM, 320 nM, more than 1000 nM and more than 1000 nM.
Regarding `C[C@@H](O)[C@@H]1NC(=O)[C@H](CCCCN)NC(=O)[C@@H](Cc2c[nH]c3ccc(F)cc23)NC(=O)[C@H](Cc2ccc(NC(N)=O)cc2)NC(=O)[C@H](NC(=O)[C@H](N)Cc2ccc(Cl)cc2)CSSC[C@@H](C(=O)N[C@@H](Cc2ccc3ccccc3c2)C(N)=O)NC1=O`, the outcome in [2] and in experiment [4] was Active. For the same molecule, the result in experiment [3] was inactive.
Consider `C[C@@H](O)[C@@H]1NC(=O)[C@H](CCCCN)NC(=O)[C@@H](Cc2ccc(NC(N)=O)cc2)NC(=O)[C@H](Cc2ccc(NC(=O)[C@@H]3CC(=O)NC(=O)N3)cc2)NC(=O)[C@H](NC(=O)[C@H](Cc2ccc(Cl)cc2)NC(=O)CN2CCN(CC(=O)O)CCN(CC(=O)O)CCN(CC(=O)O)CC2)CSSC[C@@H](C(=O)N[C@H](Cc2ccc(O)cc2)C(N)=O)NC1=O`, for which the IC50 in experiment [7], in experiment [8], in [9] and in experiment [10] was more than 1000 nM in each case.

Values taken from ChEMBL document CHEMBL1157505, “Design and in vitro characterization of highly sst2-selective somatostatin antagonists suitable for radiotargeting” (J Med Chem, 2008).
